In ChEMBL document CHEMBL1926589, “2-Anilinonicotinyl linked 2-aminobenzothiazoles and [1,2,4]triazolo[1,5-b] [1,2,4]benzothiadiazine conjugates as potential mitochondrial apoptotic inducers” (Bioorg Med Chem, 2011):

Legend:
DU-145 = assay: Growth inhibition of human DU145 cells at 10 uM by sulforhodamine B assay; format: functional; conditions: read-out: GI
In short: (§1)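 Single-dose 10 µM screen by sulforhodamine B assay, reported as percent inhibition of cell proliferation. Cells grown in medium with 10% heat-inactivated FBS at 37 °C, 5% CO2, and treated at about 70% confluence or in log phase. Compounds dissolved in DMSO; controls received vehicle (<0.5% v/v).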

HEp-2 = assay: Growth inhibition of human Hep2 cells at 10 uM by sulforhodamine B assay; format: functional; conditions: read-out: GI; in short: as §1
[1] = Growth inhibition of human 502713 cells at 10 uM by sulforhodamine B assay; format: functional; conditions: read-out: GI; in short: as §1
SK-N-SH = assay: Growth inhibition of human SK-N-SH cells at 10 uM by sulforhodamine B assay; format: functional; conditions: read-out: GI; in short: as §1
A549 = assay: Growth inhibition of human A549 cells at 10 uM by sulforhodamine B assay; format: functional; conditions: read-out: GI; in short: as §1
OVCAR-5 = assay: Growth inhibition of human OVCAR5 cells at 10 uM by sulforhodamine B assay; format: functional; conditions: read-out: GI; in short: as §1
HCT-15 = assay: Growth inhibition of human HCT15 cells at 10 uM by sulforhodamine B assay; format: functional; conditions: read-out: GI; in short: as §1
SiHa [2] = assay: Growth inhibition of human SiHa cells at 10 uM by sulforhodamine B assay; format: functional; conditions: read-out: GI; in short: as §1
IMR-32 = assay: Growth inhibition of human IMR32 cells at 10 uM by sulforhodamine B assay; format: functional; conditions: read-out: GI; in short: as §1
SW-620 = assay: Growth inhibition of human SW620 cells at 10 uM by sulforhodamine B assay; format: functional; conditions: read-out: GI; in short: as §1
SiHa [3] = assay: Growth inhibition of human SiHa cells after 48 hrs by MTT assay; format: functional, cell-based
HL-60 [4] = assay: Growth inhibition of human HL60 cells after 48 hrs by MTT assay; format: functional, cell-based; conditions: HL-60, 48 h
CV-1 = assay: Growth inhibition of african green monkey CV1 cells after 48 hrs by MTT assay; format: cell-based; conditions: Chlorocebus aethiops, CV-1, 48 h
[5] = Therapeutic ratio of IC50 for african green monkey CV1 cells to IC50 for human HL60 cells; format: ADME, cell-based, HL-60; conditions: CV1 cells and HL60 cells, read-out: Ratio IC50
HL-60 [6] = assay: Induction of apoptosis in human HL60 cells assessed as late apoptotic cells at 1 uM after 24 hrs using Annexin V-FITC and propidium iodide staining by flow cytometry relative to control; format: functional
In short: (§2)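 HL-60 cells (1 x 10^5 per 1.5 mL) treated 24 h, washed twice in PBS and stained in binding buffer with annexin V-FITC and PI. Flow cytometry with FITC in FL-1 (530 nm) and PI in FL-2 (585 nm), using quadrant statistics: lower right taken as apoptotic, upper right as post-apoptotic necrotic. Representative of three independent experiments.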

HL-60 [7] = assay: Induction of apoptosis in human HL60 cells assessed as early apoptotic cells at 1 uM after 24 hrs using Annexin V-FITC and propidium iodide staining by flow cytometry relative to control; format: functional; in short: as §2
HL-60 [8] = assay: Induction of apoptosis in human HL60 cells assessed as non-viable necrotic cells at 1 uM after 24 hrs using Annexin V-FITC and propidium iodide staining by flow cytometry relative to control; format: functional; in short: as §2

Row | SMILES | inhibition of growth at 10 µM (DU-145) [%] | inhibition of growth at 10 µM (HEp-2) [%] | inhibition of growth at 10 µM [1] [%] | inhibition of growth at 10 µM (SK-N-SH) [%] | inhibition of growth at 10 µM (A549) [%] | inhibition of growth at 10 µM (OVCAR-5) [%] | inhibition of growth at 10 µM (HCT-15) [%] | inhibition of growth at 10 µM (SiHa [2]) [%] | inhibition of growth at 10 µM (IMR-32) [%] | inhibition of growth at 10 µM (SW-620) [%] | IC50 (SiHa [3]) [nM] | IC50 (HL-60 [4]) [nM] | IC50 (CV-1) [nM] | selectivity ratio [5] | Activity (HL-60 [6]) [%] | Activity (HL-60 [7]) [%] | Activity (HL-60 [8]) [%]
1 | COc1ccc2nc(NC(=O)c3cccnc3Nc3ccc(Cl)cc3)sc2c1 | 25 | 13 | 10 | 23 | 10 | 10 | 44 | 31 | 24 | 15 | – | – | – | – | – | – | –
2 | CN1c2ccccc2S(=O)(=O)n2nc(-c3cccnc3Nc3cc(F)c(F)c(F)c3)nc21 | 13 | 0 | 26 | 18 | 14 | 8 | 9 | 15 | 28 | 34 | – | – | – | – | – | – | –
3 | COc1ccc2nc(NC(=O)c3cccnc3Nc3ccc(Cl)cc3Cl)sc2c1 | 17 | 17 | 4 | 14 | 0 | 4 | 24 | 16 | 6 | 10 | – | – | – | – | – | – | –
4 | COc1ccc(Nc2ncccc2C(=O)Nc2nc3ccc(OC)cc3s2)cc1 | 22 | 0 | 21 | 44 | 20 | 8 | 0 | 55 | 40 | 43 | – | – | – | – | – | – | –
5 | COc1ccc(Nc2ncccc2-c2nc3n(n2)S(=O)(=O)c2ccccc2N3c2ccccc2)cc1 | 5 | 10 | 2 | 0 | 0 | 2 | 0 | 0 | 0 | 14 | – | – | – | – | – | – | –
6 | O=S1(=O)c2ccccc2N(c2ccccc2)c2nc(-c3cccnc3Nc3ccc(Cl)cc3Cl)nn21 | 20 | 25 | 19 | 23 | 66 | 8 | 0 | 23 | 11 | 27 | – | – | – | – | – | – | –
7 | CC(=O)O[C@H]1C(=O)[C@@]2(C)[C@H]([C@H](OC(=O)c3ccccc3)[C@]3(O)C[C@H](OC(=O)[C@H](O)[C@@H](NC(=O)c4ccccc4)c4ccccc4)C(C)=C1C3(C)C)[C@]1(OC(C)=O)CO[C@@H]1C[C@@H]2O [PACLITAXEL] | 42 | – | 59 | 20 | 41 | 51 | 37 | 49 | 46 | 73 | – | – | – | – | – | – | –
8 | O=C(Nc1nc2ccc([N+](=O)[O-])cc2s1)c1cccnc1Nc1ccc(Cl)cc1 | 52 | 69 | 63 | 48 | 83 | 26 | 66 | 53 | 45 | 65 | > 50000 | 400 | 800 | 2 | – | – | –
9 | O=c1[nH]cc(F)c(=O)[nH]1 [FLUOROURACIL] | – | – | 21 | 7 | – | 22 | 44 | 44 | 71 | 76 | – | – | – | – | – | – | –
10 | CN1c2ccccc2S(=O)(=O)n2nc(-c3cccnc3Nc3ccc(Cl)cc3)nc21 | 9 | 0 | 28 | 3 | 28 | 10 | 0 | 13 | 3 | 34 | – | – | – | – | – | – | –
11 | CC[C@@]1(O)C(=O)OCc2c1cc1n(c2=O)Cc2cc3ccccc3nc2-1 [CAMPTOTHECIN] | – | – | – | – | – | – | – | – | – | – | – | – | – | – | 11 | 17 | 52
12 | O=C(Nc1nc2ccc([N+](=O)[O-])cc2s1)c1cccnc1Nc1ccc(F)c(Cl)c1 | 9 | 61 | 28 | 3 | 78 | 3 | 0 | 13 | 3 | 34 | – | – | – | – | – | – | –
13 | COc1ccc2nc(NC(=O)c3cccnc3Nc3ccc(F)cc3)sc2c1 | 32 | 32 | 2 | 24 | 5 | 3 | 0 | 35 | 2 | 21 | – | – | – | – | – | – | –
14 | COc1ccc(Nc2ncccc2-c2nc3n(n2)S(=O)(=O)c2ccccc2N3C)cc1 | 8 | 13 | 13 | 20 | 70 | 4 | 0 | 11 | 15 | 24 | – | – | – | – | – | – | –
15 | COc1ccc2nc(NC(=O)c3cccnc3Nc3cc(F)c(F)c(F)c3)sc2c1 | 28 | 7 | 43 | 47 | 6 | 25 | 21 | 63 | 55 | 52 | – | – | – | – | – | – | –
16 | O=S1(=O)c2ccccc2N(c2ccccc2)c2nc(-c3cccnc3Nc3cc(F)c(F)c(F)c3)nn21 | 14 | 52 | 14 | 16 | 3 | 2 | 0 | 26 | 48 | 22 | – | – | – | – | – | – | –
17 | O=S1(=O)c2ccccc2N(c2ccccc2)c2nc(-c3cccnc3Nc3ccc(Cl)cc3)nn21 | 6 | 57 | 18 | 27 | 46 | 1 | 0 | 30 | 31 | 68 | – | – | – | – | – | – | –
18 | CN1c2ccccc2S(=O)(=O)n2nc(-c3cccnc3Nc3ccccc3)nc21 | 8 | 0 | 30 | 0 | 39 | 15 | 0 | 0 | 0 | 32 | – | – | – | – | – | – | –
19 | COc1ccc2nc(NC(=O)c3cccnc3Nc3ccccc3)sc2c1 | 25 | 33 | 11 | 26 | 9 | 6 | 0 | 63 | 26 | 29 | – | – | – | – | – | – | –
20 | O=S1(=O)c2ccccc2N(c2ccccc2)c2nc(-c3cccnc3Nc3ccccc3)nn21 | 10 | 0 | 21 | 20 | 0 | 3 | 0 | 23 | 56 | 23 | – | – | – | – | – | – | –
